Active and inactive are the calls of the source. The calls are words filed in the database; no cut-off is given here.
What was measured:
[1] = molecular target: T1, Zinc finger protein GLI1 (Homo sapiens) (UniProt P08151); assay: Inhibition of GLI1 transcriptional activity in human A375 cells assessed as downregulation of GLI1 mRNA expression at 5 uM incubated for 48 hrs by qPCR analysis; format: cell-based; settings: A-375
T1 sequence (whole entry): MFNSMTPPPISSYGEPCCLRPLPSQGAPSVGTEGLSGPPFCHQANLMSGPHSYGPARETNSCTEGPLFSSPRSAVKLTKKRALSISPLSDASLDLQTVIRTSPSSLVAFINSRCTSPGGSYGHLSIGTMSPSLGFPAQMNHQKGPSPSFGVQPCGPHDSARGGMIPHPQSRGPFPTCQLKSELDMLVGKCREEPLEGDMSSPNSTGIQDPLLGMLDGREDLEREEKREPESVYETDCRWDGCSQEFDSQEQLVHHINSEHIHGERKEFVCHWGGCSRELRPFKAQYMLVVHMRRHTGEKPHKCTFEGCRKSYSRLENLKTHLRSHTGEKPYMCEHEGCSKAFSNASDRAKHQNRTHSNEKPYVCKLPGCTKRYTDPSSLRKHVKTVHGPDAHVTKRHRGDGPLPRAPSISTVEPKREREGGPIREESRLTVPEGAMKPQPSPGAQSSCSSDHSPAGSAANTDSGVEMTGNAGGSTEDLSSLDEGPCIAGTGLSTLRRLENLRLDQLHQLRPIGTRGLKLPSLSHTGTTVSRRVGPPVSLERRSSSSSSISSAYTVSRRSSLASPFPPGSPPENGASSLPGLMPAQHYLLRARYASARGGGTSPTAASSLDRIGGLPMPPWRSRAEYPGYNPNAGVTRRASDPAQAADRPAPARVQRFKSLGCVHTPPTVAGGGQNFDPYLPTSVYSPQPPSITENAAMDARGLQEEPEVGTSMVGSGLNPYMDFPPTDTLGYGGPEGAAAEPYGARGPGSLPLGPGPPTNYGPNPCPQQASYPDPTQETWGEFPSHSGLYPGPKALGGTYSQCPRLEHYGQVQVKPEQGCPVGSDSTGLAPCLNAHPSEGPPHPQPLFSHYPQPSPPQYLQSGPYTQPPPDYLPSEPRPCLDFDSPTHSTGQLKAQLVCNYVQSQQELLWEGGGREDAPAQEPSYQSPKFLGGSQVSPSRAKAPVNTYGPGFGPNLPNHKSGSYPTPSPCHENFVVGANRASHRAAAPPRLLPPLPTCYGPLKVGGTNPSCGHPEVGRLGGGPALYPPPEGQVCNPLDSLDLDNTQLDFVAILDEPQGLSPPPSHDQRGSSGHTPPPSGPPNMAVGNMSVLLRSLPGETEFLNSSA
Outline: (§1)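 A375 cells treated with compound (5 μM) or DMSO for 48 h. mRNA measured by qPCR as gene/(mean of HPRT and EIF2α) ratio, DMSO control set to 1. Mean ± SD.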

A-375 [2] = assay: Antiproliferative activity against human A375 cells transfected with lentivrus-encoding shRNA against GLI2 assessed as reduction in cell viability incubated for 72 hrs by trypan blue or crystal violet staining based assay; format: functional
Outline: (§2)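 A375 melanoma cells transduced with control lentivirus (LV-c), LV-shGLI1 or LV-shGLI2, with knockdown checked by Western blot (HSP90 loading control). Cells treated with DMSO or compound at the indicated doses for 72 h, then viability read. Values are mean ± SD of at least three independent experiments.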

[3] = molecular target: T2, Zinc finger protein GLI1 (Mus musculus) (UniProt P47806); assay: Inhibition of GLI1 transcriptional activity in HH-responsive mouse NIH3T3 cells assessed as reduction in GLI1 protein expression at 5 uM incubated for 48 hrs in presence of SAG by Western blot analysis; format: cell-based
T2 sequence (whole entry): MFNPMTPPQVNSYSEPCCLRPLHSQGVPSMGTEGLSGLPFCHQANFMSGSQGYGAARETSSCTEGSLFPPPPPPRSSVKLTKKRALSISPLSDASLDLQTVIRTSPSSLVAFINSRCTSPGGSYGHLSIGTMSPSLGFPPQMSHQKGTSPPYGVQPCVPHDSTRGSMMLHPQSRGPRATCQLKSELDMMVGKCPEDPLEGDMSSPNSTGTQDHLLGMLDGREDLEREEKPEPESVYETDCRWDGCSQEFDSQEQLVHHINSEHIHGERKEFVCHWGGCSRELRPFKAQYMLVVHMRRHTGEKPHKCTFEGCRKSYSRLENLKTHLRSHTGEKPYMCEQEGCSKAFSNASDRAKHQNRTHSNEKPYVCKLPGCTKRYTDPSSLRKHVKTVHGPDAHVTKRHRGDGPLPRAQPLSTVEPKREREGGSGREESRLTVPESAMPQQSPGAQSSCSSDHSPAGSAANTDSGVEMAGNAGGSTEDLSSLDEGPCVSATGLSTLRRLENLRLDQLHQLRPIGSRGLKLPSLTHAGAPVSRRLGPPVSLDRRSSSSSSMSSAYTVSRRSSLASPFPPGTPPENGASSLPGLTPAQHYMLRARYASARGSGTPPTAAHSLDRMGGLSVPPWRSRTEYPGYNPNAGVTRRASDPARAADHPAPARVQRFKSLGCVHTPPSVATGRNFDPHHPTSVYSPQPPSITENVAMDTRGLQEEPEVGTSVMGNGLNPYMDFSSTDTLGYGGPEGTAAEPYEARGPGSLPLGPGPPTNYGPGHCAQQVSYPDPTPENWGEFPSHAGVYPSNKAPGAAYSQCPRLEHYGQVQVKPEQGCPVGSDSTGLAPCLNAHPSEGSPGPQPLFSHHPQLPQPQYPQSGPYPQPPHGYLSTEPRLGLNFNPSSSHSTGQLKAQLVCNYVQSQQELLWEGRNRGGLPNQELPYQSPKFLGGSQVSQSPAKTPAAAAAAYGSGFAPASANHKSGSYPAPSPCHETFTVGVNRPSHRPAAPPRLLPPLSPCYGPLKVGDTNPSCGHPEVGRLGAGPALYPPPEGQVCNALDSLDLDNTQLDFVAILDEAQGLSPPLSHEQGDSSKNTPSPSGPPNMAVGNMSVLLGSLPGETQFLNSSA
Outline: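 Murine NIH3T3 cells given 100 nM SAG plus compound (5 μM) or DMSO for 48 h. Endogenous GLI1 protein measured by Western blot with HSP90 as loading control, band quantified against SAG-treated cells.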

Daoy = assay: Antiproliferative activity against human DaOY cells assessed as reduction in cell viability incubated for 72 hrs by trypan blue or crystal violet staining based assay; format: functional
MCF-10A = assay: Cytotoxicity against human MCF10A cells assessed as reduction in cell viability incubated for 72 hrs by trypan blue or crystal violet staining based assay
A-375 [4] = assay: Antiproliferative activity against human A375 cells transfected with lentivrus-encoding shRNA against GLI1 assessed as reduction in cell viability incubated for 72 hrs by trypan blue or crystal violet staining based assay; format: functional; outline: as §2
[5] = molecular target: T1, Zinc finger protein GLI1 (Homo sapiens); assay: Inhibition of GLI1 transcriptional activity in human A375 cells assessed as downregulation of Cyclin D1 mRNA expression at 5 uM incubated for 48 hrs by qPCR analysis; format: cell-based; settings: A-375; outline: as §1
[6] = molecular target: T1, Zinc finger protein GLI1 (Homo sapiens); assay: Inhibition of GLI1 transcriptional activity in human A375 cells assessed as downregulation of PTCH1 mRNA expression at 5 uM incubated for 48 hrs by qPCR analysis; format: cell-based; settings: A-375; outline: as §1
[7] = molecular target: T1, Zinc finger protein GLI1 (Homo sapiens); assay: Inhibition of GLI1 transcriptional activity in human A375 cells assessed as downregulation of GLI2 mRNA expression at 5 uM incubated for 48 hrs by qPCR analysis; format: cell-based; settings: A-375; outline: as §1
[8] = molecular target: T1, Zinc finger protein GLI1 (Homo sapiens); assay: Inhibition of GLI1 transcriptional activity in human A375 cells assessed as downregulation of HIP1 mRNA expression at 5 uM incubated for 48 hrs by qPCR analysis; format: cell-based; settings: A-375; outline: as §1
A-375 [9] = assay: Antiproliferative activity against human A375 cells assessed as reduction in cell viability incubated for 72 hrs by trypan blue or crystal violet staining based assay; format: functional
[10] = molecular target: T2, Zinc finger protein GLI1 (Mus musculus); assay: Inhibition of GLI1 transcriptional activity in HH-responsive mouse NIH3T3 cells assessed as reduction in SAG-induced luciferase activity at 5 uM incubated for 48 hrs by luciferase reporter gene assay relative to control; format: cell-based
Outline: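 HH-responsive NIH3T3 cells carrying a GLI-dependent firefly luciferase reporter with renilla control, treated 48 h with 100 nM SAG plus compound (5 μM). Firefly/renilla ratio normalised to SAG-only cells set at 100%, reported as percent inhibition.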

[11] = Homo sapiens, Daoy, 72 h, read-out: IC50
[12] = Homo sapiens, A-375, 72 h, read-out: IC50

inhibition [3]	IC50 (A-375 [9]; [12])	inhibition [10]	SMILES	IC50 (Daoy; [11])	further results
Active	4.1 µM	42%	CCOC(=O)c1c(-c2ccccc2)csc1NC(NC(=O)CC)C(Cl)(Cl)Cl (centres undefined)	6 µM	inhibition [1]: Active; Activity (A-375 [2]): inactive; Activity (MCF-10A): Non-Toxic; Activity (A-375 [4]): inactive; inhibition [5]: Active; inhibition [6]: Active; inhibition [7]: Active; inhibition [8]: Active
inactive			O=C(NCc1ccc2c(c1)OCO2)c1cnn2c(C(F)F)cc(C3CC3)nc12		
Active	0.6 µM	66%	O=C(NC1CCCc2ccccc21)c1cnn2c(C(F)(F)F)cc(-c3ccco3)nc12 (centres undefined)	5.7 µM	
Active	2.7 µM	51%	CCOC(=O)c1c(-c2ccccc2)csc1NC(NC(=O)c1ccco1)C(Cl)(Cl)Cl (centres undefined)	4.3 µM	
inactive			CCOC(=O)c1c(-c2ccccc2)csc1NC(NC(=O)c1cccc(C)c1)C(Cl)(Cl)Cl (centres undefined)		IC50 (Daoy; daoy): Not Active; IC50 (A-375 [9]; a-375): Not Active
Active	6.1 µM	81%	CCOC(=O)c1c(-c2ccccc2)csc1NC(NC(=O)c1cccc(Cl)c1)C(Cl)(Cl)Cl (centres undefined)	5.5 µM	
Active	5 µM	54%	O=C(NC1CCCc2ccccc21)c1cnn2c(C(F)F)cc(C3CC3)nc12 (centres undefined)	7.5 µM	
inactive			O=C(NC1CCOc2ccccc21)c1cnn2c(C(F)F)cc(C3CC3)nc12 (centres undefined)		IC50 (Daoy; daoy): Not Active; IC50 (A-375 [9]; a-375): Not Active
Active	2.7 µM	43%	COc1c(O)cc2oc3cc(O)c(CC=C(C)C)c(O)c3c(=O)c2c1CC=C(C)C [MANGOSTIN]	1.9 µM	
inactive			O=C(NC1CCCCC1)c1cnn2c(C(F)F)cc(C3CC3)nc12		
inactive			CCOC(=O)c1c(-c2ccccc2)csc1NC(NC(=O)c1ccccc1C)C(Cl)(Cl)Cl (centres undefined)		IC50 (Daoy; daoy): Not Active; IC50 (A-375 [9]; a-375): Not Active
Active	5.2 µM	74%	CCOC(=O)c1c(-c2ccccc2)csc1NC(NC(=O)c1ccc([N+](=O)[O-])cc1)C(Cl)(Cl)Cl (centres undefined)	3.1 µM	
Active	0.4 µM	46%	COc1cc(OC)c2c(=O)c(-c3ccc(OCC=C(C)C)c(OCC=C(C)C)c3)coc2c1	0.13 µM	inhibition [1]: Active; Activity (A-375 [2]): inactive; Activity (A-375 [4]): inactive; inhibition [5]: Active; inhibition [6]: Active; inhibition [7]: Active; inhibition [8]: Active
Active	12 µM	40%	CCOC(=O)c1c(-c2ccccc2)csc1NC(NC(=O)c1ccccc1)C(Cl)(Cl)Cl (centres undefined)	0.9 µM	inhibition [1]: Active; Activity (MCF-10A): Non-Toxic; inhibition [5]: Active; inhibition [6]: Active; inhibition [7]: Active; inhibition [8]: Active
inactive			O=C(c1cnn2c(C(F)F)cc(C3CC3)nc12)N(Cc1ccccc1)Cc1ccccc1		
inactive		0%	Cc1cc(C(F)F)n2ncc(C(=O)NC3CC(C)(C)Oc4ccccc43)c2n1 (centres undefined)		IC50 (Daoy; daoy): Not Active; IC50 (A-375 [9]; a-375): Not Active
inactive			O=C(NCCc1ccccc1)c1cnn2c(C(F)F)cc(C3CC3)nc12		
Active	2 µM	78%	CCOC(=O)c1c(-c2ccccc2)csc1NC(NC(=O)c1ccc(Br)cc1)C(Cl)(Cl)Cl (centres undefined)	3.4 µM	
Active	2.2 µM	40%	CC1(C)CC(NC(=O)c2cnn3c(C(F)F)cc(C4CC4)nc23)c2ccccc2O1 (centres undefined)	2.3 µM	inhibition [1]: Active; Activity (MCF-10A): Non-Toxic; inhibition [5]: Active; inhibition [6]: Active; inhibition [7]: Active; inhibition [8]: Active
inactive		7%	CCOC(=O)c1c(-c2ccccc2)csc1NC(NC(=O)c1cccc2ccccc12)C(Cl)(Cl)Cl (centres undefined)		IC50 (Daoy; daoy): Not Active; IC50 (A-375 [9]; a-375): Not Active
inactive			CCOC(=O)c1c(-c2ccccc2)csc1NC(NC(=O)c1ccc(C)cc1)C(Cl)(Cl)Cl (centres undefined)		IC50 (Daoy; daoy): Not Active; IC50 (A-375 [9]; a-375): Not Active
inactive	5.1 µM	38%	CCOC(=O)c1c(-c2ccccc2)csc1NC(NC(C)=O)C(Cl)(Cl)Cl (centres undefined)	2.8 µM	

Source: ChEMBL document CHEMBL4613300, “Pharmacophore-Based Virtual Screening for Identification of Negative Modulators of GLI1 as Potential Anticancer Agents” (ACS Med Chem Lett, 2020)
